Screens as filed in PubChem.
SF-1 act – activates the human nuclear receptor SF-1. Q13285. CHO-K1 Gal4-SF-1 LBD luciferase reporter; % increase over DMSO SF-1-specific signal. activation, % at 10 µM. 65,000 compounds, 1.9% hits;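 active = activation above the mean activation of all tested compounds plus 3 SD, cut at about 50% in these data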
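Assay system: CHO-K1 cells co-transfected with Gal4 DBD–human SF-1 LBD, 5xGal4 luciferase reporter; doses: 10 µM only; incubation: 20 h compound exposure at 37 °C after 1 h cell settling; signal: luciferase light emission; evaluation: percent activation versus DMSO; repeats: one test per compound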
M1 antag – blocks the rat M1 muscarinic receptor response to acetylcholine. 64,000 compounds, 3.4% hits. AID 628. B-score at 10 µM. CHO-M1 cells, Fluo-4 calcium, ACh EC80 antagonist mode; hits give low values;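 active = calcium fluorescence response, raw or row-and-column corrected B-score, differing from the plate sample mean either way at a set confidence level, mostly lower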
Target sequence (P08482 whole entry, looked up): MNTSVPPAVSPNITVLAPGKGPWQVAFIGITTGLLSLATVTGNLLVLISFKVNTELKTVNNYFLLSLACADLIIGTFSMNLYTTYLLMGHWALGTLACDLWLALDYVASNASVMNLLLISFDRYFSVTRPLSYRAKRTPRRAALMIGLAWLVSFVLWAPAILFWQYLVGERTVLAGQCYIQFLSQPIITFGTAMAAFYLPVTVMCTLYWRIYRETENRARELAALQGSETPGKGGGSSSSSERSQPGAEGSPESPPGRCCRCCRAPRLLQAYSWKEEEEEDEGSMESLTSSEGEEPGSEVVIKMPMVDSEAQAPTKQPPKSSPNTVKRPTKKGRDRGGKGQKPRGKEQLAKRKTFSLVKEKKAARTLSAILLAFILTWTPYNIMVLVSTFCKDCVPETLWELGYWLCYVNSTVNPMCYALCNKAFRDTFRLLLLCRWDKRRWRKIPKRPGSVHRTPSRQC
M1 agonist – agonists of M1 muscarinic receptor; AID 626; CHO-M1 cells, Fluo-4 calcium fluorescence, agonist mode; hits give high values; B-score at 10 µM; 64,000 compounds, 3% hits;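 active = fluorescence rise, raw or as B-score row- and column-corrected plate score, outside the 99.7% band of its plate's samples, either direction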
mHtt clearance – mutant huntingtin protein clearance | HeLa Exon1htt(103Q)mCFP, aggregate imaging; zero = plate's median compound well | inhibition, % at 1.5 µM | 47,000 compounds, 0.42% hits | AID 853;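 active = inhibition of aggregate fluorescence above about 70%, also judged a hit by eye on the cell image, limit read from the data, passing the limit was not always enough; inconclusive = no rule stated for this call; inactive = not judged a hit on image review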;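 also: cells exposed to compound for three days before fixation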
D1 allo mod – D1 dopamine receptor (human) allosteric modulation; 58,000 compounds, 5.9% hits; HEK293 D1, CRE-luciferase, dopamine EC30 potentiation; actives deviate in either direction; B-score at 10 µM;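 active = luminescence count or its row- and column-corrected plate score outside the 99.7% band of the plate's sample wells, on either side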
RORa activator – activators of human nuclear receptor RORA; CHO-K1 Gal4-RORA LBD luciferase reporter, luminescence; percent increase over mock-subtracted basal signal; activation, % at 10 µM; 65,000 compounds, 1.5% hits;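 active = activation above the mean of all tested compounds plus 3 SD, cut at about 49% in these data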;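 also: 0% = DMSO-treated RORA cells and 100% = added signal equal to DMSO minus mock-transfected cells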
M1 ag confirm – rat M1 muscarinic agonism, confirmation. shares compounds with M1 agonist. CHO-M1 cells, Fluo-4 calcium fluorescence, agonist mode; actives lie on both sides. fluorescence change (max-min) at 10 µM. 1,700 compounds, 19% hits. AID 1488;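 active = fluorescence change differs from the solvent-only DMSO control mean at a set confidence level in both duplicate runs; inconclusive = differs from solvent-only control mean in just one of two runs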;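 also: an EC20 dose of acetylcholine follows compound addition during the same imaging run; raw fluorescence intensity difference in instrument units with no normalization to controls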
M4 agonist ctr – activates rat M4 receptor in counter-screen for M1 agonists. shares compounds with M1 agonist. CHO M4/Gqi5 cells, Fluo-4 calcium fluorescence, agonist mode; actives lie on both sides. fluorescence change (max-min) at 10 µM. 1,700 compounds, 9% hits;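 active = fluorescence change differing from the plate's solvent-only control wells at 99.7% confidence in both duplicates, whether higher or lower; inconclusive = differs from solvent controls in only one of two duplicates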
* hit, by the source's call; ? = inconclusive; . = no result shown. Hits are enriched below; roughly 11% of the tested compounds scored in any of these assays.

SMILES | SF-1 act | M1 antag | M1 agonist | mHtt clearance | D1 allo mod | RORa activator | M1 ag confirm | M4 agonist ctr
O=C(NCc1cccnc1)C1c2ccccc2C(=O)N1Cc1ccco1 (configuration not stated) | 5 | 0.02 | 11* | 47 | -0.72 | -3 | -16 | -19
O=C(NCCCN1CCN(c2ccccc2F)CC1)Nc1ccc(F)cc1 | 8 | -0.74 | -0.56 | -25 | -0.6 | -14 | . | .
Cc1ccc(CNC(=O)C2CC(c3cccc([N+](=O)[O-])c3)=NO2)o1 (configuration not stated) | . | . | . | 40 | . | . | . | .
CC(=O)N=c1cccc(NC(C)=O)n1O | 0 | 0.21 | -0.034 | . | 0.29 | -25 | . | .
CCCn1nc(NC(=O)c2ccco2)c2cc3ccc(C)cc3nc21 | 13 | -0.38 | -0.36 | . | 3.2 | -10 | . | .
O=C(CN1CCCCC1)Nc1cccc(Br)c1 | -8 | 0.61 | 0.38 | ? | . | -15 | . | .
COc1ccc(C2=NO[C@@H]3C(=O)N(c4ccc(C)cc4C)C(=O)[C@H]23)cc1OC | -17 | 0.052 | -0.088 | -60 | 0.96 | -15 | . | .
COc1cc(C(=O)Nc2ccc3c(c2)OCCO3)ccc1OC(C)C | 54* | 0.73 | 3.7* | . | 0.11 | 45 | -25 | -40
COc1ccc(NC(=O)C2Cc3ccccc3CN2C(=O)c2ccccc2)cn1 (configuration not stated) | 35 | -0.62 | 16* | -33 | -0.28 | 9 | ? | ?
CN1CCN(CCCNC(=O)c2ccc(CS(=O)(=O)c3ccc(Br)cc3)o2)CC1 | -16 | 0.49 | 0.89 | . | -0.41 | 13 | . | .
CCC1(CC)NC(=O)N(CC(=O)Nc2sc3c(c2C(N)=O)CCC3)C1=O | -5 | -0.62 | -1.4 | . | -1.3 | 0 | . | .
CCOC(=O)COc1ccc(S(=O)(=O)NCc2ccncc2)cc1 | -3 | -2.4 | 7.6* | 8 | 0.13 | -19 | -6.9 | ?
CCOC(=O)N1CCN(Cc2nc(-c3ccc(C)cc3)no2)CC1 | 1 | 0.99 | 2.5* | . | -0.021 | 1 | -4.9 | -11
O=C(CN1CCN(S(=O)(=O)c2cc(Cl)ccc2Cl)CC1)Nc1ccc2c(c1)OCCO2 | -5 | 0.58 | 4.1* | . | 2.5 | 1 | -31* | ?
COc1cccc(OCCSc2nnc3sc4ccccc4n23)c1 | 3 | 0.022 | 0.038 | 28 | 0.26 | 11 | . | .
CCOC(=O)C1=C(C)NC(C)=C(C(=O)OCC)C1c1ccc(OC)cc1 | 6 | -0.018 | 1.9* | -38 | . | -13 | 1.3 | -23
O=C(NCCc1ccc(Cl)cc1)C1CCN(S(=O)(=O)N2CCCCC2)CC1 | 0 | -0.63 | 1.9* | -29 | -0.6 | -21 | ? | -72
CCOC(=O)C1CCN(c2ncnc3c2cnn3-c2ccccc2)CC1 | -2 | -1.5 | 0.099 | 17 | -0.23 | -16 | . | .
Cc1ccc(OCCN2CCN(C(=O)CCC(=O)Nc3nnc(C(C)C)s3)CC2)cc1 | -16 | -1.9 | 13* | -3 | -0.38 | -6 | 5.1 | 0.75
O=C(NC1CCCCC1)N1CCCC1 | . | . | . | 61 | . | . | . | .
O=c1[nH]c2ccc(S(=O)(=O)N3CCCCC3)cc2[nH]c1=O | . | . | . | 22 | . | . | . | .
Cc1ccc2c(C)nc(Nc3nc(CSc4nnnn4-c4ccccc4)cc(=O)[nH]3)nc2c1 | 9 | -0.6 | 8.6* | . | -0.25 | -10 | -13 | -19
O=C(c1ccco1)N1CCN=C1SCc1cccnc1 | -8 | 0.18 | -0.22 | -39 | 0.52 | 6 | . | .
COc1ccc(OC)c(NC(=O)Cc2nn(C)c(=O)c3ccccc23)c1 | -12 | -0.52 | -0.19 | 2 | -0.18 | -12 | . | .
COc1ccccc1CCNC(=O)c1cnn2c(C(F)F)cc(C)nc12 | -19 | -0.53 | 2.5* | . | . | 2 | -9.9 | -34
